{"source": "ChEMBL document CHEMBL5678814", "about": "“Novel Mps1 Kinase Inhibitors with Potent Antitumor Activity” (Mol Cancer Ther, 2016)", "key": {"[1]": {"target": "Serine/threonine-protein kinase BRSK2 (Homo sapiens, UniProt Q8IWQ3)", "sequence (Q8IWQ3 whole entry)": "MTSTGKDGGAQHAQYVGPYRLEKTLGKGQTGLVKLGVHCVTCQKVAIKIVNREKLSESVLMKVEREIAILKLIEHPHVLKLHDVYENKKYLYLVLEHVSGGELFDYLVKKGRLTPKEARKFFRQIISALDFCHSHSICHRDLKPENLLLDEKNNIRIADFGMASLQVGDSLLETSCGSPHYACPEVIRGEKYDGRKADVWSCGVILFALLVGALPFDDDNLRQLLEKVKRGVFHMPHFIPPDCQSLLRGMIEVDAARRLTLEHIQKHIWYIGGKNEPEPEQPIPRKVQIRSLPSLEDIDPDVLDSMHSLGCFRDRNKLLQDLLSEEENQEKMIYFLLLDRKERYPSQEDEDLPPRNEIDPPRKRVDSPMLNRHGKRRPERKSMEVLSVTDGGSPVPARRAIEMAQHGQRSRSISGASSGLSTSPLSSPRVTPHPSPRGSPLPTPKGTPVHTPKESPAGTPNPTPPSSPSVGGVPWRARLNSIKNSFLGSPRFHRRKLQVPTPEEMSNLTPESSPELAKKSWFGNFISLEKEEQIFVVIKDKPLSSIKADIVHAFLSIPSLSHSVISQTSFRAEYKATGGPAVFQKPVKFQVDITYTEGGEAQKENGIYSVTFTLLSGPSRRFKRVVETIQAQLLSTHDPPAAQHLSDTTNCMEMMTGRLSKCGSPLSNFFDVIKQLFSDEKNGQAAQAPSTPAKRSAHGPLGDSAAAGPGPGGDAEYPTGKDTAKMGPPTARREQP", "assay": "Binding affinity to BRSK2 (unknown origin) assessed as dissociation constant"}, "[2]": {"target": "Mitogen-activated protein kinase 8 (Homo sapiens, UniProt P45983)", "sequence (P45983 whole entry)": "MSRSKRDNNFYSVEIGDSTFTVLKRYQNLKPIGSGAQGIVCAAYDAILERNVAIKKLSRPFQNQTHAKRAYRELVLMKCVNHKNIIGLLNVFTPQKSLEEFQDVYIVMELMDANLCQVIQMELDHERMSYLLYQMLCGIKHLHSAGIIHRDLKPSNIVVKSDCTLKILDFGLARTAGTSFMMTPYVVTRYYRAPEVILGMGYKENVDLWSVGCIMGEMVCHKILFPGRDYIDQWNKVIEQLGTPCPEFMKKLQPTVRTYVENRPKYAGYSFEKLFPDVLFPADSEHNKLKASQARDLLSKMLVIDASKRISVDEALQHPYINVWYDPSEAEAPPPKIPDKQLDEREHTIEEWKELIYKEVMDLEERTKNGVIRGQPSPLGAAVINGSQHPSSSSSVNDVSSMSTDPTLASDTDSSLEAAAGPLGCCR", "assay": "Binding affinity to JNK1 (unknown origin) assessed as dissociation constant"}, "Misshapen-like kinase 1": {"target": "Misshapen-like kinase 1 (Homo sapiens, UniProt Q8N4C8)", "sequence (Q8N4C8 whole entry)": "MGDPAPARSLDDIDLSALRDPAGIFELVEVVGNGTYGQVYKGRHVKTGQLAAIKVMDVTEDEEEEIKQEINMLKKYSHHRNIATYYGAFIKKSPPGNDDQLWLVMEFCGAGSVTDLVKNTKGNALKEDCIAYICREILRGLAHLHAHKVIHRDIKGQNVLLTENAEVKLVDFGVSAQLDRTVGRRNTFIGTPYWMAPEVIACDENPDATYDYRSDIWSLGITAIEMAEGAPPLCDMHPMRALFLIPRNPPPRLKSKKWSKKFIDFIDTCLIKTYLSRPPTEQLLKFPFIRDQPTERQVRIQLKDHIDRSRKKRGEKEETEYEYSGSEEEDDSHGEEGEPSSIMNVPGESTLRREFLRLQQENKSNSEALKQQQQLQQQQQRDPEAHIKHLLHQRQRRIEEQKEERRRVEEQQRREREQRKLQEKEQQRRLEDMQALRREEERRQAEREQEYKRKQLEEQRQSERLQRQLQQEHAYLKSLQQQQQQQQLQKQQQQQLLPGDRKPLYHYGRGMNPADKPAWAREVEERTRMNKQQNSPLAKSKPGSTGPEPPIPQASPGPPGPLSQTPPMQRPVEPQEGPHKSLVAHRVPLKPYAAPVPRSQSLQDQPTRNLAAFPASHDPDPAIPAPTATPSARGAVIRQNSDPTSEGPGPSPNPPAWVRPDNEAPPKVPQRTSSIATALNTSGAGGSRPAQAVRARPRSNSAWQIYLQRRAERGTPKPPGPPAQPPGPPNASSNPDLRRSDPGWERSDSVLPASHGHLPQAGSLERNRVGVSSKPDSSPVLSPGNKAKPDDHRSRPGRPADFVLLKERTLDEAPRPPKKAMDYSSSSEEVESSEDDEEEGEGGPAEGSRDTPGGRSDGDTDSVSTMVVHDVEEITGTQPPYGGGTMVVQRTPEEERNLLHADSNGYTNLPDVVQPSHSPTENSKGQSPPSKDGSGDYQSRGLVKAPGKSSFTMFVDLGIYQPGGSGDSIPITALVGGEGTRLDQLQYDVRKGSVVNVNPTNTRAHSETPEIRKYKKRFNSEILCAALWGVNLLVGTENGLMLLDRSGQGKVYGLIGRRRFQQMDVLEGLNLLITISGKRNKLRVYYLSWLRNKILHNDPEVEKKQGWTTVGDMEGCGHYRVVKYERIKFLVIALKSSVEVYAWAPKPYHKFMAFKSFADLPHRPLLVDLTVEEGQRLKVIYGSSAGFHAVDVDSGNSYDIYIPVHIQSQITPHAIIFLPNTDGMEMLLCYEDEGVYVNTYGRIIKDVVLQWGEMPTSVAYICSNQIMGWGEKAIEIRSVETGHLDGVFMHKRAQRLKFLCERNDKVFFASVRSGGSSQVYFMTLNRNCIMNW", "assay": "Binding affinity to MINK (unknown origin) assessed as dissociation constant"}, "[3]": {"target": "Serine/threonine-protein kinase mTOR (Homo sapiens, UniProt P42345)", "assay": "Binding affinity to MTOR (unknown origin) assessed as dissociation constant"}, "HT1197": {"system": "HT1197", "assay": "Antiproliferative activity against human HT1197 cells assessed as cell growth inhibition incubated for 96 hrs by MTS assay", "type": "functional, cell-based", "settings": "HT1197, 96 h"}, "HT-1376": {"system": "HT-1376", "assay": "Antiproliferative activity against human HT-1376 cells assessed as cell growth inhibition incubated for 96 hrs by MTS assay", "type": "functional, cell-based", "settings": "HT-1376, 96 h"}, "NCI-H526": {"system": "NCI-H526", "assay": "Antiproliferative activity against human NCI-H526 cells assessed as cell growth inhibition incubated for 96 hrs by MTS assay", "type": "functional, cell-based", "settings": "NCI-H526, 96 h"}, "SK-MES-1": {"system": "SK-MES-1", "assay": "Antiproliferative activity against human SK-MES-1 cells assessed as cell growth inhibition incubated for 96 hrs by MTS assay", "type": "functional, cell-based", "settings": "SK-MES-1, 96 h"}, "LAPC4": {"system": "LAPC4", "assay": "Antiproliferative activity against human LAPC4 cells assessed as cell growth inhibition incubated for 96 hrs by MTS assay", "type": "functional, cell-based", "settings": "LAPC4, 96 h"}, "SJRH30": {"system": "SJRH30", "assay": "Antiproliferative activity against human Rh30 cells assessed as cell growth inhibition incubated for 96 hrs by MTS assay", "type": "functional, cell-based", "settings": "SJRH30, 96 h"}, "SNU-16": {"system": "SNU-16", "assay": "Antiproliferative activity against human SNU-16 cells assessed as cell growth inhibition incubated for 96 hrs by MTS assay", "type": "functional, cell-based", "settings": "SNU-16, 96 h"}, "[4]": {"assay": "Volume of distribution at steady state in male CD1 mouse plasma at 0.5 mg/kg, iv measured after 24 hrs by LC/-MS/MS analysis", "type": "ADME, organism-based", "settings": "read-out: Vdss", "method_in_brief": "(§1)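 Male CD1 mice received a single iv bolus of 0.5 mg/kg in 1% DMSO/99% plasma. Plasma was sampled at 2, 5, 15, 30 and 45 min and at 1, 2, 4, 6, 8 and 24 h, precipitated with ice-cold acetonitrile (1:5), and supernatants were run by LC/MS-MS. Parameters were estimated from plasma concentration data, with AUC by the log-linear trapezoidal rule.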"}, "[5]": {"assay": "Clearance in male CD1 mouse blood at 0.5 mg/kg, iv measured after 24 hrs by LC/-MS/MS analysis", "type": "ADME, organism-based", "method_in_brief": "as §1"}, "[6]": {"assay": "Half life in male Wistar rat plasma at 0.5 mg/kg, iv measured after 24 hrs by LC/-MS/MS analysis", "type": "ADME, organism-based"}, "[7]": {"assay": "Tmax in male Wistar rat plasma at 0.5 mg/kg, po measured after 24 hrs by LC/-MS/MS analysis", "type": "ADME, organism-based", "method_in_brief": "(§2)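 Male Wistar rats given 0.5 mg/kg orally. Plasma collected from 8 min to 24 h, precipitated with ice-cold acetonitrile (1:5), and analysed by LC/MS-MS. Cmax and Tmax read directly from concentration–time profiles.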"}, "[8]": {"assay": "Cmax in male Wistar rat plasma at 0.5 mg/kg, po measured after 24 hrs by LC/-MS/MS analysis", "type": "ADME, organism-based", "method_in_brief": "as §2"}, "[9]": {"assay": "Antitumor activity against human A2780cis cells xenografted female athymic NMRI mouse model assessed as T/C ratio at 2.5 mg/kg, po administered twice daily intermittent for 2 days on/5 days off", "type": "functional", "settings": "time 7 day"}, "SiHa": {"system": "SiHa", "assay": "Antiproliferative activity against human SiHa cells assessed as cell growth inhibition incubated for 96 hrs by crystal violet staining"}, "LoVo": {"system": "LoVo", "assay": "Antiproliferative activity against human LoVo cells assessed as cell growth inhibition incubated for 96 hrs by crystal violet staining"}, "A549": {"system": "A549", "assay": "Antiproliferative activity against human A549 cells assessed as cell growth inhibition incubated for 96 hrs by crystal violet staining", "settings": "A549, 96 h"}, "JJN-3": {"system": "JJN-3", "assay": "Antiproliferative activity against human JJN-3 cells assessed as cell growth inhibition incubated for 96 hrs by crystal violet staining", "settings": "JJN-3, 96 h"}, "L-363": {"system": "L-363", "assay": "Antiproliferative activity against human L-363 cells assessed as cell growth inhibition incubated for 96 hrs by crystal violet staining", "settings": "L-363, 96 h"}, "HCT-15": {"system": "HCT-15", "assay": "Antiproliferative activity against human HCT-15 cells assessed as cell growth inhibition incubated for 96 hrs by crystal violet staining", "settings": "HCT-15, 96 h"}, "SK-BR-3": {"system": "SK-BR-3", "assay": "Antiproliferative activity against human SK-BR-3 cells assessed as cell growth inhibition incubated for 96 hrs by crystal violet staining", "settings": "SK-BR-3, 96 h"}, "[10]": {"assay": "Antiproliferative activity against human OUMS-23 cells assessed as cell growth inhibition incubated for 96 hrs by crystal violet staining", "settings": "OUMS-23, 96 h"}, "NCI-H23": {"system": "NCI-H23", "assay": "Antiproliferative activity against human NCI-H23 cells assessed as cell growth inhibition incubated for 96 hrs by crystal violet staining", "settings": "NCI-H23, 96 h"}, "NCI-H292": {"system": "NCI-H292", "assay": "Antiproliferative activity against human NCI-H292 cells assessed as cell growth inhibition incubated for 96 hrs by crystal violet staining", "settings": "NCI-H292, 96 h"}, "[11]": {"assay": "Antiproliferative activity against human A2780cis cells assessed as cell growth inhibition incubated for 96 hrs by crystal violet staining"}, "NCI-H1155": {"system": "NCI-H1155", "assay": "Antiproliferative activity against human NCI-H1155 cells assessed as cell growth inhibition incubated for 96 hrs by crystal violet staining", "settings": "NCI-H1155, 96 h"}, "NCI-H1650": {"system": "NCI-H1650", "assay": "Antiproliferative activity against human NCI-H1650 cells assessed as cell growth inhibition incubated for 96 hrs by crystal violet staining", "settings": "NCI-H1650, 96 h"}, "NCI-H1770": {"system": "NCI-H1770", "assay": "Antiproliferative activity against human NCI-H1770 cells assessed as cell growth inhibition incubated for 96 hrs by crystal violet staining", "settings": "NCI-H1770, 96 h"}, "NCI-H2009": {"system": "NCI-H2009", "assay": "Antiproliferative activity against human NCI-H2009 cells assessed as cell growth inhibition incubated for 96 hrs by crystal violet staining", "settings": "NCI-H2009, 96 h"}, "SK-MEL-28": {"system": "SK-MEL-28", "assay": "Antiproliferative activity against human SK-MEL-28 cells assessed as cell growth inhibition incubated for 96 hrs by crystal violet staining", "settings": "SK-MEL-28, 96 h"}, "MIA PaCa-2": {"system": "MIA PaCa-2", "assay": "Antiproliferative activity against human MIA PaCa-2 cells assessed as cell growth inhibition incubated for 96 hrs by crystal violet staining", "settings": "MIA PaCa-2, 96 h"}}, "data": [{"compound": "COc1cc(S(C)(=O)=O)ccc1Nc1nc2ccc(-c3ccc(NC(=O)[C@H](C)c4ccc(F)cc4)cc3)cn2n1", "note": "[BAY-1161909]", "values": [{"measurement": "Kd", "setting": "[1]", "result": 40000, "unit": "nM"}, {"measurement": "Kd", "setting": "[2]", "result": 240, "unit": "nM"}, {"measurement": "Kd", "setting": "Misshapen-like kinase 1", "result": 40000, "unit": "nM"}, {"measurement": "Kd", "setting": "[3]", "result": 40000, "unit": "nM"}, {"measurement": "IC50", "setting": "HT1197", "result": "> 3000", "unit": "nM"}, {"measurement": "IC50", "setting": "HT-1376", "result": 3000, "unit": "nM"}, {"measurement": "IC50", "setting": "NCI-H526", "result": 100, "unit": "nM"}, {"measurement": "IC50", "setting": "SK-MES-1", "result": 210, "unit": "nM"}, {"measurement": "IC50", "setting": "LAPC4", "result": 130, "unit": "nM"}, {"measurement": "IC50", "setting": "SJRH30", "result": 450, "unit": "nM"}, {"measurement": "IC50", "setting": "SNU-16", "result": 88, "unit": "nM"}, {"measurement": "Vd", "setting": "[4]", "result": 3.4, "unit": "L/kg"}, {"measurement": "clearance", "setting": "[5]", "result": 11.5, "unit": "mL/min/kg"}, {"measurement": "half-life", "setting": "[6]", "result": 14, "unit": "h"}, {"measurement": "Tmax", "setting": "[7]", "result": 4, "unit": "h"}, {"measurement": "Cmax", "setting": "[8]", "result": 110, "unit": "ng/mL"}, {"measurement": "T/C", "setting": "[9]", "result": 0.43}, {"measurement": "IC50", "setting": "SiHa", "result": 610, "unit": "nM"}, {"measurement": "IC50", "setting": "LoVo", "result": 95, "unit": "nM"}, {"measurement": "IC50", "setting": "A549", "result": 130, "unit": "nM"}, {"measurement": "IC50", "setting": "JJN-3", "result": 100, "unit": "nM"}, {"measurement": "IC50", "setting": "L-363", "result": 32, "unit": "nM"}, {"measurement": "IC50", "setting": "HCT-15", "result": 110, "unit": "nM"}, {"measurement": "IC50", "setting": "SK-BR-3", "result": "> 3000", "unit": "nM"}, {"measurement": "IC50", "setting": "[10]", "result": "> 3000", "unit": "nM"}, {"measurement": "IC50", "setting": "NCI-H23", "result": 91, "unit": "nM"}, {"measurement": "IC50", "setting": "NCI-H292", "result": 190, "unit": "nM"}, {"measurement": "IC50", "setting": "[11]", "result": 60, "unit": "nM"}, {"measurement": "IC50", "setting": "NCI-H1155", "result": 1400, "unit": "nM"}, {"measurement": "IC50", "setting": "NCI-H1650", "result": 130, "unit": "nM"}, {"measurement": "IC50", "setting": "NCI-H1770", "result": 100, "unit": "nM"}, {"measurement": "IC50", "setting": "NCI-H2009", "result": 560, "unit": "nM"}, {"measurement": "IC50", "setting": "SK-MEL-28", "result": 670, "unit": "nM"}, {"measurement": "IC50", "setting": "MIA PaCa-2", "result": 1000, "unit": "nM"}]}]}
